Measurements as given in ChEMBL document CHEMBL1687774, “Furanyl-rhodanines are unattractive drug candidates for development as inhibitors of bacterial RNA polymerase” (Antimicrob Agents Chemother, 2010).
Values after ≈ are worked out from the molar mass of the structure shown.

Experiments:
[1] = Inhibition of Escherichia coli RNA polymerase using Kool NC-45 universal RNA polymerase template
How it was run: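 In vitro E. coli RNA polymerase assay using the Kool NC-45 universal RNA polymerase template; IC50 determined.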

[2] = tested on: Bacillus subtilis; experiment: Inhibition of Fatty acid biosynthesis in Bacillus subtilis 1S34 assessed as induction in biosensor fabHB promoter-luciferase reporter signal relative to untreated control; format: functional
How it was run: (§1)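 B. subtilis biosensor strains carry stress-responsive promoter-reporter constructs (parent 1S34). Value is the maximum reporter signal induced, as a ratio to the signal in noninduced control cultures.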

[3] = species: Bos taurus; experiment: Inhibition of bovine Chymotrypsin at 100 uM
How it was run: (§2)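 Bovine chymotrypsin and porcine malate dehydrogenase specificity screens with compound at 100 μM; percent inhibition of enzyme activity.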

[4] = tested on: Bacillus subtilis; experiment: Antibacterial activity against Bacillus subtilis 1S34 by microdilution method; format: functional
How it was run: (§3)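 MICs by broth microdilution in Mueller-Hinton broth following British Society for Antimicrobial Chemotherapy guidelines; where used, polymyxin B nonapeptide (4 μg/ml) was added together with the compound.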

[5] = tested on: Escherichia coli; experiment: Antibacterial activity against Escherichia coli 1411 by microdilution method; format: functional; how it was run: as §3
[6] = tested on: Bacillus subtilis; experiment: Inhibition of Protein biosynthesis in Bacillus subtilis 1S34 assessed as induction in biosensor yheI promoter-luciferase reporter signal relative to untreated control; format: functional; how it was run: as §1
[7] = tested on: Escherichia coli; experiment: Antibacterial activity against AcrAB-deficient Escherichia coli SM1411 by microdilution method; format: functional; how it was run: as §3
[8] = tested on: Bacillus subtilis; experiment: Inhibition of Cell envelope biosynthesis in Bacillus subtilis 1S34 assessed as induction in biosensor ypuA promoter-luciferase reporter signal relative to untreated control; format: functional; how it was run: as §1
[9] = tested on: Escherichia coli; experiment: Antibacterial activity against Escherichia coli 1411 by microdilution method in presence of 4 ug/ml PMBN; format: functional; how it was run: as §3
[10] = tested on: Staphylococcus aureus; experiment: Induction of membrane integrity loss in Staphylococcus aureus SH1000 at 4 times MIC after 10 mins by BacLight assay; format: functional
How it was run: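 Membrane integrity measured by BacLight fluorescence after S. aureus SH1000 was exposed to 4× MIC of compound for 10 min; expressed relative to the drug-free control (100%).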

[11] = tested on: Staphylococcus aureus; experiment: Antibacterial activity against Staphylococcus aureus SH1000 by microdilution method; format: functional; how it was run: as §3
[12] = tested on: Bacillus subtilis; experiment: Inhibition of RNA biosynthesis in Bacillus subtilis 1S34 assessed as induction in biosensor yvgS promoter-luciferase reporter signal relative to untreated control; format: functional; how it was run: as §1
[13] = tested on: Staphylococcus aureus; experiment: Induction of membrane potential loss in Staphylococcus aureus SH1000 at 4 times MIC after 10 mins by DIS3 fluorescence assay; format: functional
How it was run: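 Membrane potential measured with the fluorescent dye DiSc3(5) after S. aureus SH1000 was exposed to 4× MIC of compound for 10 min; expressed relative to the drug-free control (100%).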

[14] = species: Sus scrofa; experiment: Inhibition of pig Malate dehydrogenase at 100 uM; how it was run: as §2
[15] = tested on: Bacillus subtilis; experiment: Inhibition of DNA biosynthesis in Bacillus subtilis 1S34 assessed as induction in biosensor yorB promoter-luciferase reporter signal relative to untreated control; format: functional; how it was run: as §1
[16] = species: Sus scrofa; experiment: Inhibition of pig Malate dehydrogenase at 0.0472 uM
[17] = species: Bos taurus; experiment: Inhibition of bovine Chymotrypsin at 0.0472 uM
[18] = tested on: Staphylococcus epidermidis; experiment: Antibacterial activity against Staphylococcus epidermidis ATCC 11047 by microdilution method; format: functional; how it was run: as §3

Row | SMILES | IC50 [1] | inhibition [3] | MIC [4] | MIC [5] | MIC [7] | MIC [9] | MIC [11] | inhibition [14] | inhibition [16] | inhibition [17] | MIC [18] | fold change (FC) [2] | fold change (FC) [6] | fold change (FC) [8] | Activity [10] | fold change (FC) [12] | Activity [13] | fold change (FC) [15]
1 | O=C1NC(=S)S/C1=C\c1ccc([N+](=O)[O-])o1 | 32.2 µM | 49.4% | 1 µg/mL (≈ 3.9 µM) | 16 µg/mL (≈ 62.4 µM) | 16 µg/mL (≈ 62.4 µM) | 2 µg/mL | 4 µg/mL (≈ 15.6 µM) | 99.7% |  |  |  | 1.4 | 1.3 | 1 | 82.8% | 1.3 | 104.8% | 8
2 | O=C(O)CCCN1C(=O)/C(=C/c2ccc(-c3cccc(Cl)c3)o2)SC1=S | 16.3 µM | 96.7% | 1 µg/mL (≈ 2.45 µM) | > 128 µg/mL | > 128 µg/mL | 16 µg/mL | 4 µg/mL (≈ 9.81 µM) | 88.1% |  |  |  | 0.9 | 1.2 | 1 | 27.3% | 1 | 43.1% | 1.1
3 | C=CCN1C(=O)/C(=C/c2ccc(-c3ccc(C(=O)O)cc3)o2)SC1=S | 37.3 µM | 67.4% | > 256 µg/mL | > 256 µg/mL | > 256 µg/mL | > 256 µg/mL | > 256 µg/mL | 96.3% |  |  | > 256 µg/mL |  |  |  |  |  |  | 

Now those with a lower IC50 [1], led by results:

Row | IC50 [1] | inhibition [3] | MIC [4] | MIC [5] | MIC [7] | MIC [9] | MIC [11] | inhibition [14] | inhibition [16] | inhibition [17] | MIC [18] | SMILES | fold change (FC) [2] | fold change (FC) [6] | fold change (FC) [8] | Activity [10] | fold change (FC) [12] | Activity [13] | fold change (FC) [15]
4 | 0.726 µM |  |  |  |  |  |  |  |  |  |  | C/C=C/C/C=C(\C)C(O)CC/C(C)=C/C=C(\C)C(=O)c1c(O)cc([C@H](C)CC/C=C/NC(=O)OC)oc1=O (some centres undefined) [CORALLOPYRONIN A] |  |  |  |  |  |  | 
5 | 0.0115 µM |  |  |  |  |  |  |  | 8.3% | 7.8% |  | CO[C@H]1/C=C/O[C@@]2(C)Oc3c(C)c(O)c4c(O)c(c(/C=N/N5CCN(C)CC5)c(O)c4c3C2=O)NC(=O)/C(C)=C\C=C\[C@H](C)[C@H](O)[C@@H](C)[C@@H](O)[C@@H](C)[C@H](OC(C)=O)[C@@H]1C [RIFAMPIN] |  |  |  |  |  |  | 
6 | 0.0086 µM |  |  |  |  |  |  |  |  |  |  | CO[C@H]1/C=C/O[C@@]2(C)Oc3c(C)c(O)c4c(O)c(cc(O)c4c3C2=O)NC(=O)/C(C)=C\C=C\[C@H](C)[C@H](O)[C@@H](C)[C@@H](O)[C@@H](C)[C@H](OC(C)=O)[C@@H]1C [RIFAMYCIN] |  |  |  |  |  |  | 
